In brackets after ≈: the same amount, converted by molar mass.
Assays:
[1] = system: Streptomyces hygroscopicus; assay: Antimicrobial activity against hyg19 deficient Streptomyces hygroscopicus SCH30 by after 48 hrs by agar plate dilution method; format: functional; settings: SCH30, 48 h
In short: (§1)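 Spores plated on yeast extract malt extract agar containing a series of HA concentrations, incubated 48 h at 30°C, then scored for growth. MIC taken as the lowest HA concentration preventing visible growth of at least 95% of CFU.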

[2] = system: Streptomyces hygroscopicus; assay: Ratio of Kcat to Km for Streptomyces hygroscopicus recombinant N-terminal His-tagged Hyg26 reductase expressed in Escherichia coli BL21 (DE3)
In short: (§2)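 His-tagged Hyg26, expressed in E. coli BL21-CodonPlus(DE3) and purified on Ni-NTA. Reductase kinetics: 800 ng enzyme, 50 mM phosphate pH 6 with 2 mM TCEP, 37°C, 15 min. NADH fixed at 60 mM with antibiotic 2–60 mM; for NADH, HA fixed at 20 mM with NADH 0.25–10 mM. DHHA-type product quantified by reverse-phase HPLC peak area. Duplicates averaged and fitted for kinetic parameters.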

[3] = system: Streptomyces hygroscopicus; assay: Antimicrobial activity against hyg28 deficient Streptomyces hygroscopicus SCH30 by after 48 hrs by agar plate dilution method; format: functional; settings: SCH30, 48 h; in short: as §1
[4] = system: Streptomyces hygroscopicus; assay: Antimicrobial activity against hyg19-hyg20-hyg21 deficient Streptomyces hygroscopicus SCH30 by after 48 hrs by agar plate dilution method; format: functional; settings: SCH30, 48 h; in short: as §1
Escherichia coli [5] = assay: Antimicrobial activity against tolC deficient Escherichia coli by after 2 hrs; format: functional
In short: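 ΔtolC E. coli grown in 200 μl LB at 37°C for 2 h across a range of antibiotic concentrations, read by A600. MIC is the lowest concentration giving 95% growth inhibition relative to an untreated culture.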

[6] = system: Streptomyces hygroscopicus; assay: Activity at Streptomyces hygroscopicus recombinant N-terminal His-tagged Hyg26 reductase expressed in Escherichia coli BL21 (DE3); in short: as §2
[7] = system: Streptomyces hygroscopicus; assay: Antimicrobial activity against wild type Streptomyces hygroscopicus by after 48 hrs by agar plate dilution method; format: functional; in short: as §1
Streptomyces lividans = assay: Antimicrobial activity against Streptomyces lividans by after 48 hrs by agar plate dilution method; format: functional; in short: as §1
Escherichia coli [8] = assay: Inhibition of protein synthesis in Escherichia coli assessed as green fluorescent protein synthesis by coupled transcription-translation assay; format: functional, organism-based
In short: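 E. coli lysate coupled transcription-translation with a GFP template, run with and without antibiotic at increasing concentrations. GFP measured by fluorescence scanning and native PAGE. Triplicates, expressed as percent of fluorescence without antibiotic.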

[9] = system: Streptomyces hygroscopicus; assay: Antimicrobial activity against hyg20 deficient Streptomyces hygroscopicus SCH30 by after 48 hrs by agar plate dilution method; format: functional; settings: SCH30, 48 h; in short: as §1

Compound	MIC [1] [µg/mL]	kcat/Km [2] [×10³ /M/s]	MIC [3] [µg/mL]	MIC [4] [µg/mL]	MIC (Escherichia coli [5]) [µg/mL]	Km [6] [mM]	kcat [6] [s⁻¹]	MIC [7] [µg/mL]	MIC (Streptomyces lividans) [µg/mL]	IC50 (Escherichia coli [8]) [nM]	IC90 (Escherichia coli [8]) [nM]	MIC [9] [µg/mL]
CC(=O)[C@H]1O[C@@H](Oc2ccc(/C=C(\C)C(=O)N[C@@H]3[C@H](O)[C@@H](O)[C@H]4OCO[C@H]4[C@@H]3O)cc2O)[C@@H](O)[C@@H]1O [HYGROMYCIN A]	400 (≈ 782 µM)	1	300 (≈ 587 µM)	75 (≈ 147 µM)	10 (≈ 19.6 µM)	5.8	5.1	400 (≈ 782 µM)	20 (≈ 39.1 µM)	180	250	300 (≈ 587 µM)
C/C(=C\c1ccc(O[C@@H]2O[C@H](C(C)O)[C@@H](O)[C@@H]2O)c(O)c1)C(=O)N[C@@H]1[C@H](O)[C@@H](O)[C@H]2OCO[C@H]2[C@@H]1O (stereo partly drawn)	–	–	–	–	20 (≈ 38.9 µM)	–	–	–	–	300	1500	–
CC(=O)[C@H]1O[C@@H](Oc2ccc(/C=C(\C)C(=O)N[C@@H]3[C@H](O)[C@@H](O)[C@@H](O)[C@@H](O)[C@@H]3O)cc2O)[C@@H](O)[C@@H]1O [DESMETHYLENEHYGROMYCIN A]	–	0.9	–	–	150 (≈ 300 µM)	63.6	31.7	–	–	320	1000	–
CO[C@@H]1[C@H](O)[C@@H](O)[C@@H](NC(=O)/C(C)=C/c2ccc(O[C@@H]3O[C@H](C(C)O)[C@@H](O)[C@@H]3O)c(O)c2)[C@@H](O)[C@@H]1O (stereo partly drawn) [5'-DIHYDROMETHOXYHYGROMYCIN A]	–	–	–	–	150 (≈ 291 µM)	–	–	–	–	7400	50000	–
CO[C@@H]1[C@H](O)[C@@H](O)[C@@H](NC(=O)/C(C)=C/c2ccc(O[C@@H]3O[C@H](C(C)=O)[C@@H](O)[C@@H]3O)c(O)c2)[C@@H](O)[C@@H]1O [METHOXYHYGROMYCIN A]	–	0.9	–	–	150 (≈ 292 µM)	19.8	15.5	–	–	500	2000	–
C/C(=C\c1ccc(O[C@@H]2O[C@H](C(C)O)[C@@H](O)[C@@H]2O)c(O)c1)C(=O)N[C@@H]1[C@H](O)[C@@H](O)[C@@H](O)[C@@H](O)[C@@H]1O (stereo partly drawn)	–	–	–	–	150 (≈ 299 µM)	–	–	–	–	2700	14100	–
